Each structure is given as a SMILES string. Converted amounts (≈) assume the structure as drawn.

In test [1] the test system is Staphylococcus aureus. In words: The compound was tested in vitro for minimum inhibitory concentration against Staphylococcus aureus 67-0. It is filed as functional. In a few lines:
(§1)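 Agar dilution on Mueller-Hinton agar using 2-fold serial dilutions, giving final 128 to 0.0156 μg/mL (extended to 0.000977 μg/mL where needed). Inoculum was overnight broth culture diluted 100-fold, about 3×10^4 CFU/spot, applied by replicator. MIC read after overnight incubation at 36 °C.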

The subject of test [2] is Escherichia coli. Briefly: Minimum inhibitory concentration for inhibition of [14C]- Pen G binding to Escherichia coli UB1005. It is filed as functional. The essentials: (§2)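 Membranes from sonicated E. coli UB1005 were solubilized. Binding to penicillin-binding proteins was measured as inhibition of [14C]penicillin G binding.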
In test [3] the test system is Escherichia coli. In words: The compound was tested in vitro for minimum inhibitory concentration against Escherichia coli TEM-1. It is filed as functional. In a few lines: as §1
Test [4] relates to Escherichia coli. Briefly: The compound was evaluated for the inhibition of [14C]- Pen G binding to Escherichia coli UB1005 penicillin-binding protein 1a 90 kDa. The essentials: as §2
The test system of test [5] is Pseudomonas aeruginosa. Briefly: The compound was tested in vitro for minimum inhibitory concentration against Pseudomonas aeruginosa 18S/H. It is filed as functional. The essentials: as §1
Test [6] concerns Escherichia coli. In words: Minimum inhibitory concentration required to inhibit the activity of Escherichia coli ATCC 25922. It is filed as functional. The essentials:
as §1

In test [7] the test system is Enterobacter cloacae. Briefly: The compound was tested in vitro for minimum inhibitory concentration against Enterobacter cloacae P99. It is filed as functional.
In test [8] the test system is Escherichia coli. In words: The compound was tested in vitro for minimum inhibitory concentration against Escherichia coli ATCC 25922. It is filed as functional. In a few lines: as §1
For test [9], the system named is Escherichia coli. In words: The compound was evaluated for the inhibition of [14C]- Pen G binding to Escherichia coli UB1005 penicillin-binding protein 2 66 kDa. The essentials: as §2
Test [10] concerns Enterococcus faecalis. In words: The compound was tested in vitro for minimum inhibitory concentration against Enterococcus faecalis ATCC 29212. It is filed as functional. In a few lines: as §1
For test [11], the system named is Proteus vulgaris. Briefly: The compound was tested in vitro for minimum inhibitory concentration against Proteus vulgaris 1028 BC. It is filed as functional. In a few lines:
(§3)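 Proteus MICs by agar dilution on Mueller-Hinton medium containing 3% agar. Serial 2-fold dilutions gave final 128 to 0.0156 μg/mL (further to 0.000977 μg/mL). Inoculum was overnight broth diluted 100-fold, about 3×10^4 CFU/spot. Plates read after overnight incubation at 36 °C.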

The test system of test [12] is Serratia marcescens. In words: The compound was tested in vitro for minimum inhibitory concentration against Serratia marcescens 1071. It is filed as functional. In a few lines: as §1
In test [13] the test system is Escherichia coli. In words: The compound was evaluated for the inhibition of [14C]- Pen G binding to Escherichia coli UB1005 penicillin-binding protein 1b 90 kDa. The essentials: as §2
Test [14] concerns Staphylococcus aureus. Briefly: The compound was tested in vitro for minimum inhibitory concentration against Staphylococcus aureus smith. It is filed as functional. The essentials: as §1
The subject of test [15] is Escherichia coli. In words: Inhibitory activity on replicative DNA biosynthesis in Escherichia coli H560 (permeabilised cells). It is filed as functional, organism-based. The essentials:
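E. coli H560 cells permeabilized with toluene. ATP-dependent incorporation of [3H]thymidine into trichloroacetic acid-insoluble material was measured. IC50 taken as the concentration giving 50% inhibition.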

In test [16] the test system is Streptococcus pneumoniae. In words: The compound was tested in vitro for minimum inhibitory concentration against Streptococcus pneumoniae 6301. It is filed as functional. The essentials:
(§4)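 Streptococci tested by agar dilution on brain heart infusion agar with 20 units/mL bovine liver catalase. Final drug range 128 to 0.0156 μg/mL by 2-fold steps, extended to 0.000977 μg/mL when required. Inoculum about 3×10^4 CFU/spot from overnight broth diluted 100-fold. MIC after overnight incubation at 36 °C.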

Test [17] deals with Streptococcus pyogenes. Briefly: The compound was tested in vitro for minimum inhibitory concentration against Streptococcus pyogenes. It is filed as functional. In a few lines:
as §4

Test [18] relates to Proteus mirabilis. In words: The compound was tested in vitro for minimum inhibitory concentration against Proteus mirabilis 90. It is filed as functional. The essentials: as §3
The test system of test [19] is Pseudomonas aeruginosa. Briefly: The compound was tested in vitro for minimum inhibitory concentration against Pseudomonas aeruginosa 8780. It is filed as functional. In a few lines:
as §1

Test [20] has as its system Escherichia coli. Briefly: The compound was tested in vitro for minimum inhibitory concentration against Escherichia coli 257. It is filed as functional. In a few lines:
as §1

Test [21] concerns Escherichia coli. Briefly: The compound was evaluated for the inhibition of [14C]- Pen G binding to Escherichia coli UB1005 penicillin-binding protein 3 60 kDa. The essentials:
as §2

Test [22] relates to Escherichia coli. In words: Minimum inhibitory concentration required to inhibit the activity of Escherichia coli UB1005. It is filed as functional. In a few lines:
as §1

Test [23] concerns Micrococcus luteus. Briefly: The compound was tested in vitro for minimum inhibitory concentration against Micrococcus luteus ATCC 9341. It is filed as functional. In a few lines:
as §1

Test [24] has as its system Klebsiella pneumoniae. In words: The compound was tested in vitro for minimum inhibitory concentration against Klebsiella pneumoniae A. It is filed as functional. The essentials:
as §1

In test [25] the test system is Staphylococcus aureus. In words: The compound was tested in vitro for minimum inhibitory concentration against Staphylococcus aureus 753. It is filed as functional. The essentials:
as §1

Test [26] concerns Citrobacter freundii. Briefly: The compound was tested in vitro for minimum inhibitory concentration against Citrobacter Freundii BS-16. It is filed as functional. The essentials: as §1

Broadly, the MIC is the smallest concentration in the dilution series that meets the test's criterion for growth inhibition. One may read the IC50 as the concentration that inhibits the measured activity by half. As for `NC(=O)CO/N=C(\C(=O)N[C@@H]1C(=O)N2C(C(=O)O)=C(COC(=O)N3CCN(c4cc5c(cc4F)c(=O)c(C(=O)O)cn5C4CC4)CC3)CS[C@H]12)c1csc(N)n1`, the MIC in test [1] was determined as 4 µg/mL (≈ 4.92 µM); in [2], 1 µg/mL (≈ 1.23 µM); in test [3] it was 0.063 µg/mL (≈ 0.0774 µM); in test [5], 1 µg/mL (≈ 1.23 µM); in [6] it was 0.06 µg/mL (≈ 0.0737 µM); in test [7] it was 0.063 µg/mL (≈ 0.0774 µM). Also, the minimum inhibitory concentration (MIC) in test [8] was 0.063 µg/mL (≈ 0.0774 µM); in [10], 0.5 µg/mL (≈ 0.614 µM); in test [11], 0.063 µg/mL (≈ 0.0774 µM); in test [12] it was 0.125 µg/mL (≈ 0.154 µM); in [14] it was 1 µg/mL (≈ 1.23 µM); in test [16] it was 0.031 µg/mL (≈ 0.0381 µM). Besides, the MIC in [17] turned out to be 0.031 µg/mL (≈ 0.0381 µM); in test [18] it was 0.5 µg/mL (≈ 0.614 µM); in [19], 2 µg/mL (≈ 2.46 µM); in test [20], 0.063 µg/mL (≈ 0.0774 µM); in [22], 1 µg/mL (≈ 1.23 µM); in [23], 0.063 µg/mL (≈ 0.0774 µM). In addition, the MIC in test [24] came to 0.125 µg/mL (≈ 0.154 µM); in test [25], 2 µg/mL (≈ 2.46 µM). The Inhibitory concentration in [4] was 2 µg/mL; in [9], 100 µg/mL; in test [13], 10 µg/mL; in [21], below 0.1 µg/mL. In test [15], the IC50 worked out at 1.2 µg/mL (≈ 1.47 µM).

Turning to `O=C(O)C1=C(COC(=O)N2CCN(c3cc4c(cc3F)c(=O)c(C(=O)O)cn4C3CC3)CC2)CS[C@@H]2[C@H](NC(=O)C(O)c3ccccc3)C(=O)N12` (stereo partly specified), the minimum inhibitory concentration (MIC) in test [1] is 2 µg/mL (≈ 2.77 µM); in test [3] it was 0.031 µg/mL (≈ 0.043 µM); in [5] it was 0.5 µg/mL (≈ 0.693 µM); in [6], 0.03 µg/mL (≈ 0.0416 µM); in test [7], below 0.016 µg/mL; in test [8], 0.031 µg/mL (≈ 0.043 µM). In addition, the MIC in [10] was 4 µg/mL (≈ 5.54 µM); in test [11] it was 0.063 µg/mL (≈ 0.0873 µM); in test [12], 0.125 µg/mL (≈ 0.173 µM); in test [14], 0.25 µg/mL (≈ 0.346 µM); in test [16] it was 0.031 µg/mL (≈ 0.043 µM); in [17], below 0.016 µg/mL. Also, the MIC is 0.25 µg/mL (≈ 0.346 µM) in test [18]; 1 µg/mL (≈ 1.39 µM) in test [19]; 0.031 µg/mL (≈ 0.043 µM) in test [26]; 0.031 µg/mL (≈ 0.043 µM) in test [20]; 1 µg/mL (≈ 1.39 µM) in test [22]; 0.031 µg/mL (≈ 0.043 µM) in test [23]. The MIC in test [24] stood at 0.063 µg/mL (≈ 0.0873 µM); in test [25], 0.5 µg/mL (≈ 0.693 µM). Further, in test [15], the IC50 is 4 µg/mL (≈ 5.54 µM).

Consider `O=CN[C@@H]1C(=O)N2C(C(=O)O)=C(COC(=O)N3CCN(c4cc5c(cc4F)c(=O)c(C(=O)O)cn5C4CC4)CC3)CS[C@H]12`, for which the MIC in test [1] came out at 4 µg/mL (≈ 6.5 µM); in test [2], 2 µg/mL (≈ 3.25 µM); in test [3] it was 0.063 µg/mL (≈ 0.102 µM); in test [5], 1 µg/mL (≈ 1.62 µM); in test [6], 0.06 µg/mL (≈ 0.0975 µM); in [7], 0.031 µg/mL (≈ 0.0504 µM). For the same molecule, the MIC in [8] was 0.063 µg/mL (≈ 0.102 µM); in test [10], 4 µg/mL (≈ 6.5 µM); in [11], 0.063 µg/mL (≈ 0.102 µM); in [12], 0.125 µg/mL (≈ 0.203 µM); in test [14], 0.5 µg/mL (≈ 0.812 µM); in test [16] it was 0.063 µg/mL (≈ 0.102 µM). The MIC was determined as 0.125 µg/mL (≈ 0.203 µM) in [17]; 1 µg/mL (≈ 1.62 µM) in test [18]; 2 µg/mL (≈ 3.25 µM) in [19]; 0.063 µg/mL (≈ 0.102 µM) in [20]; 2 µg/mL (≈ 3.25 µM) in test [22]; 0.5 µg/mL (≈ 0.812 µM) in test [23]. The MIC in [24] was 0.25 µg/mL (≈ 0.406 µM); in [25], 1 µg/mL (≈ 1.62 µM). The Inhibitory concentration in test [4] is above 100 µg/mL; in test [9] it was above 100 µg/mL; in test [13], above 100 µg/mL; in test [21] it was 100 µg/mL. Besides, the IC50 in test [15] was 0.5 µg/mL (≈ 0.812 µM).

For the origin of these results see ChEMBL document CHEMBL1125212, “Dual-action cephalosporins: cephalosporin 3'-quinolone carbamates” (J Med Chem, 1991).
